Data on 15 molecules can be found in ChEMBL document CHEMBL1152308, “Cytotoxic phenanthrenequinones and 9,10-dihydrophenanthrenes from Calanthe arisanensis” (J Nat Prod, 2009).

Common to all, as to format: functional, cell-based
In test [1] the test system is HCT-8. Put plainly: Cytotoxicity against human HCT8 cells after 3 days by sulforhodamine B assay. Particulars: HCT-8, 72 h. In short, it runs like this: (§1)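 Freshly trypsinized cells seeded at 5000 per well; compounds added from DMSO-diluted stock. Cells grown in RPMI-1640 with 25 mM HEPES, 0.25% sodium bicarbonate, 10% FBS and 100 μg/mL kanamycin. After three days, attached cells fixed with cold 10% TCA and stained with 0.4% SRB. Bound dye solubilized and absorbance read at 562 nm. EC50 (50% growth reduction) averaged from at least three independent determinations.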

In test [2] the test system is KB. Nature of the test: Cytotoxicity against human KB cells after 3 days by sulforhodamine B assay. As to conditions: 72 h. In short, it runs like this:
as §1

In test [3] the test system is MCF7. Put plainly: Cytotoxicity against human MCF7 cells after 3 days by sulforhodamine B assay. Particulars: MCF7, 72 h. In short, it runs like this: as §1
On the technique in general: In SRB staining, fixed cells bind dye roughly in proportion to their protein.

In test [4] the test system is PC-3. Nature of the test: Cytotoxicity against human PC3 cells after 3 days by sulforhodamine B assay. As to conditions: PC-3, 72 h. In short, it runs like this:
as §1

In test [5] the test system is DU-145. Nature of the test: Cytotoxicity against human DU145 cells after 3 days by sulforhodamine B assay. As to conditions: DU-145, 72 h. In short, it runs like this:
as §1

Test [6] in a line: Cytotoxicity against human KBVIN cells after 3 days by sulforhodamine B assay. As to conditions: 72 h. In short, it runs like this:
as §1

Test [7] relates to A549. Nature of the test: Cytotoxicity against human A549 cells after 3 days by sulforhodamine B assay. As to conditions: A549, 72 h. In short, it runs like this: as §1

As a reminder, the EC50 is the concentration that produces a half-maximal response. Higher therefore signals a less potent agent. Usually pEC50 stands for the negative decadic logarithm of the EC50, by convention in mol/L. A lower pEC50 goes with a large EC50.

pEC50: −log10 of the molar value. Converted amounts (≈) assume the structure as drawn.

In the case of `COc1cc(O)cc2c1-c1ccc(O)cc1CC2`, the concentration for a half-maximal effect (EC50) worked out at 3.84 µg/mL in test [1]; 3.4 µg/mL (≈ 14 µM) in test [2]; 1.8 µg/mL in test [3]; 2.82 µg/mL (≈ 11.6 µM) in test [4]; 4.79 µg/mL (≈ 19.8 µM) in test [5]; 7.92 µg/mL (≈ 32.7 µM) in test [6]. For the same molecule, a half-maximal effect in test [7] (EC50) was put at 5.05 µg/mL.

Take `COc1cc2c(cc1O)CCc1cc(O)cc(OC)c1-2`: the half-maximal effective concentration (EC50) in test [1] came out at 4.55 µg/mL; in test [2], 3.9 µg/mL (≈ 14.3 µM); in test [3], 2.59 µg/mL; in test [4] it was 2.67 µg/mL (≈ 9.81 µM); in test [5], 5.38 µg/mL (≈ 19.8 µM); in test [6], 5.84 µg/mL (≈ 21.4 µM). In test [7], a half-maximal response (EC50) required 4.24 µg/mL.

As for `COc1cc(O)c(-c2c(O)cc(OC)c3c2CCc2cc(O)ccc2-3)c2c1-c1ccc(O)cc1CC2`, the concentration for a half-maximal effect (EC50) came out at 4.6 µg/mL in test [1]; 4.4 µg/mL (≈ 9.12 µM) in test [2]; 3.5 µg/mL in test [3]; 5.37 µg/mL (≈ 11.1 µM) in test [4]; 4.11 µg/mL (≈ 8.52 µM) in test [5]; 3.96 µg/mL (≈ 8.21 µM) in test [6]. In test [7], this molecule came in with an EC50 of 4.61 µg/mL.

With `COC1=CC(=O)c2ccc3ccccc3c2C1=O` [ANNOQUINONE A], the EC50 in test [2] came to 0.16 µg/mL (≈ 0.672 µM).

On to `COc1cc2ccc3cccc(O)c3c2c(OC)c1O` [BULBOPHYLLANTHRIN], for which the EC50 in test [1] turned out to be 5.26 µg/mL; in test [2] it was 5.63 µg/mL (≈ 20.8 µM); in test [3] it was 3.26 µg/mL; in test [4] it was 3.38 µg/mL (≈ 12.5 µM); in test [5], 8.29 µg/mL (≈ 30.7 µM); in test [6], 6.99 µg/mL (≈ 25.9 µM). In test [7], this molecule displayed a half-maximal effective concentration (EC50) of 5.06 µg/mL.

For `COc1cc2c(c(OC)c1O)-c1c(O)ccc(O)c1CC2` [CALANHYDROQUINONE A], the 50% effective concentration (EC50) is 4.57 µg/mL in test [1]; 3.47 µg/mL (≈ 12 µM) in test [2]; 2.31 µg/mL in test [3]; 2.52 µg/mL (≈ 8.74 µM) in test [4]; 5.84 µg/mL (≈ 20.3 µM) in test [5]; 5.37 µg/mL (≈ 18.6 µM) in test [6]. This molecule also gave an EC50 in test [7] of 3.58 µg/mL.

Turning to `COc1c(O)cc2c(c1OC)-c1c(O)ccc(O)c1CC2` [CALANHYDROQUINONE B], the half-maximal effective concentration (EC50) was determined as 5.16 µg/mL in test [1]; 3.75 µg/mL (≈ 13 µM) in test [2]; 3.28 µg/mL in test [3]; 2.62 µg/mL (≈ 9.09 µM) in test [4]; 5.46 µg/mL (≈ 18.9 µM) in test [5]; 5.24 µg/mL (≈ 18.2 µM) in test [6]. In test [7], this molecule displayed a concentration for a half-maximal effect (EC50) of 4.07 µg/mL.

In the case of `COc1cc2c(c(OC)c1OC)-c1c(O)ccc(O)c1CC2` [CALANHYDROQUINONE C], the EC50 turned out to be 3.96 µg/mL in test [1]; 2.86 µg/mL (≈ 9.46 µM) in test [2]; 1.7 µg/mL in test [3]; 0.85 µg/mL (≈ 2.81 µM) in test [4]; 3.78 µg/mL (≈ 12.5 µM) in test [5]; 4.73 µg/mL (≈ 15.6 µM) in test [6]. The molecule further yielded an EC50 in test [7] of 2.36 µg/mL.

With `COc1cc(O)c2c(c1)CCc1ccc(O)c(OC)c1-2` [CALANPHENANTHRENE A], the EC50 in test [1] amounted to 6.73 µg/mL; in test [2], 11.8 µg/mL (≈ 43.3 µM); in test [3], 6.52 µg/mL; in test [4], 7.06 µg/mL (≈ 25.9 µM); in test [5], 13.2 µg/mL (≈ 48.5 µM); in test [6] it was 5.48 µg/mL (≈ 20.1 µM). In addition, a half-maximal effect in test [7] (EC50) was put at 7.71 µg/mL.

As for `COC1=CC(=O)c2ccc3cc(OC)c(OC)c(O)c3c2C1=O` [CALANQUINONE A], the EC50 in test [1] is 0.2 µg/mL; in test [2], 0.32 µg/mL (≈ 1.02 µM); in test [3] it was under 0.02 µg/mL; in test [4] it was 0.16 µg/mL (≈ 0.509 µM); in test [5], 0.34 µg/mL (≈ 1.08 µM); in test [6], 0.45 µg/mL (≈ 1.43 µM). Further, in test [7], a half-maximal effect (EC50) was put at 0.19 µg/mL.

For `COC1=CC(=O)c2ccc3cc(OC)c(O)c(OC)c3c2C1=O` [CALANQUINONE B], the half-maximal effective concentration (EC50) in test [1] stood at 4.56 µg/mL; in test [2], 6.46 µg/mL (≈ 20.6 µM); in test [3], 1.81 µg/mL; in test [4] it was 1.55 µg/mL (≈ 4.93 µM); in test [5], 6.45 µg/mL (≈ 20.5 µM); in test [6], 13.3 µg/mL (≈ 42.3 µM). This molecule showed a 50% effective concentration (EC50) in test [7] of 4.54 µg/mL.

`COc1cc2c(c(OC)c1O)C1=C(CC2)C(=O)C=CC1=O` [CALANQUINONE C]: the EC50 came to 4.14 µg/mL in test [1]; 2.97 µg/mL (≈ 10.4 µM) in test [2]; 2.12 µg/mL in test [3]; 2.07 µg/mL (≈ 7.23 µM) in test [4]; 4.34 µg/mL (≈ 15.2 µM) in test [5]; 4.68 µg/mL (≈ 16.3 µM) in test [6]. Further, the EC50 in test [7] amounted to 3.58 µg/mL.

Turning to `COc1cc(O)c(-c2c(O)cc(OC)c3c2ccc2cc(O)ccc23)c2c1-c1ccc(O)cc1CC2` [CIRRHOPETALANTHRIN], the pEC50 in test [1] was 5.14; in test [3], 4.90; in test [7] it was 4.95.

Turning to `CC(=O)O[C@H]1C(=O)[C@@]2(C)[C@H]([C@H](OC(=O)c3ccccc3)[C@]3(O)C[C@H](OC(=O)[C@H](O)[C@@H](NC(=O)c4ccccc4)c4ccccc4)C(C)=C1C3(C)C)[C@]1(OC(C)=O)CO[C@@H]1C[C@@H]2O` [PACLITAXEL], the concentration for a half-maximal effect (EC50) in test [1] was 0.21 µg/mL; in test [2], under 0.005 µg/mL; in test [3], 0.0072 µg/mL; in test [4], 0.0097 µg/mL (≈ 0.0114 µM); in test [5], under 0.005 µg/mL; in test [6], 2.16 µg/mL (≈ 2.53 µM). Also, the EC50 in test [7] was under 0.005 µg/mL.

Regarding `COC1=CC(=O)c2ccc3cc(OC)c(OC)cc3c2C1=O` [SPHENONE A], in test [2], the EC50 was found to be 2.7 µg/mL (≈ 9.05 µM).
